Assay results published in ChEMBL document CHEMBL4261530, “Rational design and synthesis of novel phenylsulfonyl-benzamides as anti-prostate cancer agents” (Medchemcomm, 2017).

Key:
CWR22R [1] = assay: Antiproliferative activity against human 22Rv1 cells after 96 hrs by propidium iodide staining-based fluorescence assay; format: functional, cell-based
DU-145 [2] = assay: Antiproliferative activity against human DU145 cells after 96 hrs by propidium iodide staining-based fluorescence assay; format: functional, cell-based
LNCaP [3] = assay: Antiproliferative activity against human LNCAP cells after 96 hrs by propidium iodide staining-based fluorescence assay; format: functional, cell-based
VCaP [4] = assay: Antiproliferative activity against human VCaP cells after 96 hrs by propidium iodide staining-based fluorescence assay; format: functional, cell-based
CWR22R [5] = assay: Potency index, ratio of enzalutamide IC50 to test compound IC50 for human 22Rv1 cells; format: functional
DU-145 [6] = assay: Potency index, ratio of enzalutamide IC50 to test compound IC50 for human DU145 cells; format: functional
LNCaP [7] = assay: Potency index, ratio of enzalutamide IC50 to test compound IC50 for human LNCAP cells; format: functional
VCaP [8] = assay: Potency index, ratio of enzalutamide IC50 to test compound IC50 for human VCaP cells; format: functional
HEK293 = assay: Cytotoxicity against HEK293 cells assessed as reduction in cell viability at 10 uM after 24 hrs by CellTiter-Blue assay relative to control; format: cell-based; conditions: human, hek293, 24 h
Outline: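 HEK293 cells in DMEM with 10% FBS and 2 mM L-glutamine, seeded at 100,000 cells/ml and treated after 24 h at 10 µM for 24 h. […] Cell Titer Blue added for 2 h at 37°C, fluorescence read at 560/590 nm.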

| Compound | Activity (CWR22R [1]) | Activity (DU-145 [2]) | Activity (LNCaP [3]) | Activity (VCaP [4]) | Ratio IC50 (CWR22R [5]) | Ratio IC50 (DU-145 [6]) | Ratio IC50 (LNCaP [7]) | Ratio IC50 (VCaP [8]) | Activity (HEK293) | IC50 (CWR22R [1]) | IC50 (DU-145 [2]) | IC50 (LNCaP [3]) | IC50 (VCaP [4]) |
| --- | --- | --- | --- | --- | --- | --- | --- | --- | --- | --- | --- | --- | --- |
| O=C(Nc1cc(C(F)(F)F)cc(C(F)(F)F)c1)c1ccc(Sc2ccc(O)cc2)cc1 | Dose-dependent effect | Dose-dependent effect | Dose-dependent effect | Dose-dependent effect | <=8 | <=8 | <=8 | <=8 |  |  |  |  |  |
| O=C(Nc1cccc(S(F)(F)(F)(F)F)c1)c1ccc(Sc2ccc(O)cc2)cc1 | Dose-dependent effect | Dose-dependent effect | Dose-dependent effect | Dose-dependent effect | <=8 | <=8 | <=8 | <=8 |  |  |  |  |  |
| O=C(Nc1cc(C(F)(F)F)cc(C(F)(F)F)c1)c1ccc(S(=O)(=O)c2ccc(O)cc2)cc1 | Dose-dependent effect | Dose-dependent effect | Dose-dependent effect | Dose-dependent effect | <=8 | <=8 | <=8 | <=8 |  |  |  |  |  |
| O=C(Nc1ccc([N+](=O)[O-])c(C(F)(F)F)c1)c1ccc(S(=O)(=O)c2ccc(O)cc2)cc1 | Dose-dependent effect | Dose-dependent effect | Dose-dependent effect | Dose-dependent effect | <=8 | <=8 | <=8 | <=8 |  |  |  |  |  |
| O=C(Nc1ccc(S(F)(F)(F)(F)F)cc1)c1ccc(Sc2ccc(O)cc2)cc1 | Dose-dependent effect | Dose-dependent effect | Dose-dependent effect | Dose-dependent effect | <=8 | <=8 | <=8 | <=8 | Toxic |  |  |  |  |
| N#Cc1ccc(NC(=O)c2ccc(Sc3cccc(C(F)(F)F)c3)cc2)cc1C(F)(F)F | Dose-dependent effect | Dose-dependent effect | Dose-dependent effect | Dose-dependent effect | <=8 | <=8 | <=8 | <=8 |  |  |  |  |  |
| O=C(Nc1ccccc1C(F)(F)F)c1ccc([S+]([O-])c2ccc(O)cc2)cc1 (configuration not stated) | Dose-dependent effect | Dose-dependent effect | Dose-dependent effect | Dose-dependent effect |  |  |  |  |  |  |  |  |  |
| O=C(Nc1cc(C(F)(F)F)ccc1C(F)(F)F)c1ccc(S(=O)(=O)c2ccc(O)cc2)cc1 | Dose-dependent effect | Dose-dependent effect | Dose-dependent effect | Dose-dependent effect | <=8 | <=8 | <=8 | <=8 |  |  |  |  |  |
| O=C(Nc1cccc(C(F)(F)F)c1)c1ccc(Sc2ccc(O)cc2)cc1 | Dose-dependent effect | Dose-dependent effect | Dose-dependent effect | Dose-dependent effect | <=8 | <=8 | <=8 | <=8 |  |  |  |  |  |
| N#Cc1ccc(NC(=O)c2ccc(S(=O)(=O)c3cccc(C(F)(F)F)c3)cc2)cc1C(F)(F)F | Dose-dependent effect | Dose-dependent effect | Dose-dependent effect | Dose-dependent effect | <=8 | <=8 | <=8 | <=8 |  |  |  |  |  |
| N#Cc1ccc(NC(=O)c2ccc(S(=O)(=O)c3ccc(O)cc3)cc2)cc1C(F)(F)F | Dose-dependent effect | Dose-dependent effect | Dose-dependent effect | Dose-dependent effect | <=8 | <=8 | <=8 | <=8 |  |  |  |  |  |
| O=C(Nc1ccc(C(F)(F)F)cc1)c1ccc(S(=O)(=O)c2ccc(O)cc2)cc1 | Dose-dependent effect | Dose-dependent effect | Dose-dependent effect | Dose-dependent effect | <=8 | <=8 | <=8 | <=8 |  |  |  |  |  |
| O=C(Nc1cccc(C(F)(F)F)c1)c1ccc(S(=O)(=O)c2ccc(O)cc2)cc1 | Dose-dependent effect | Dose-dependent effect | Dose-dependent effect | Dose-dependent effect | <=8 | <=8 | <=8 | <=8 |  |  |  |  |  |
| O=C(Nc1ccc([N+](=O)[O-])c(C(F)(F)F)c1)c1ccc(Sc2ccc(O)cc2)cc1 | Dose-dependent effect | Dose-dependent effect | Dose-dependent effect | Dose-dependent effect | <=8 | <=8 | <=8 | <=8 |  |  |  |  |  |
| O=C(Nc1ccc(S(F)(F)(F)(F)F)cc1)c1ccc([S+]([O-])c2ccc(O)cc2)cc1 (configuration not stated) | Dose-dependent effect | Dose-dependent effect | Dose-dependent effect | Dose-dependent effect | <=8 | <=8 | <=8 | <=8 |  |  |  |  |  |
| N#Cc1ccc(NC(=O)c2ccc(Sc3ccc(O)cc3)cc2)cc1C(F)(F)F | Dose-dependent effect | Dose-dependent effect | Dose-dependent effect | Dose-dependent effect | <=8 | <=8 | <=8 | <=8 |  |  |  |  |  |
| O=C(Nc1ccccc1C(F)(F)F)c1ccc(S(=O)(=O)c2ccc(O)cc2)cc1 | Dose-dependent effect | Dose-dependent effect | Dose-dependent effect | Dose-dependent effect | <=8 | <=8 | <=8 | <=8 |  |  |  |  |  |
| O=C(Nc1ccc(S(F)(F)(F)(F)F)cc1)c1ccc(S(=O)(=O)c2ccc(O)cc2)cc1 | Dose-dependent effect | Dose-dependent effect | Dose-dependent effect | Dose-dependent effect | <=8 | <=8 | <=8 | <=8 | > 50% |  |  |  |  |
| O=C(Nc1cccc(C(F)(F)F)c1)c1ccc(Sc2cccc(C(F)(F)F)c2)cc1 | Dose-dependent effect | Dose-dependent effect | Dose-dependent effect | Dose-dependent effect | <=8 | <=8 | <=8 | <=8 |  |  |  |  |  |
| O=C(Nc1cccc(C(F)(F)F)c1)c1ccc(S(=O)(=O)c2cccc(C(F)(F)F)c2)cc1 |  |  |  |  |  |  |  |  |  | Nd(Insoluble) | Nd(Insoluble) | Nd(Insoluble) | Nd(Insoluble) |
| O=C(Nc1ccccc1C(F)(F)F)c1ccc(Sc2ccc(O)cc2)cc1 | Dose-dependent effect | Dose-dependent effect | Dose-dependent effect | Dose-dependent effect | <=8 | <=8 | <=8 | <=8 |  |  |  |  |  |
| O=C(Nc1cccc(S(F)(F)(F)(F)F)c1)c1ccc(S(=O)(=O)c2ccc(O)cc2)cc1 | Dose-dependent effect | Dose-dependent effect | Dose-dependent effect | Dose-dependent effect | <=8 | <=8 | <=8 | <=8 |  |  |  |  |  |
| O=C(Nc1ccc(C(F)(F)F)cc1)c1ccc(Sc2ccc(O)cc2)cc1 | Dose-dependent effect | Dose-dependent effect | Dose-dependent effect | Dose-dependent effect | <=8 | <=8 | <=8 | <=8 |  |  |  |  |  |
| O=C(Nc1cc(C(F)(F)F)ccc1C(F)(F)F)c1ccc(Sc2ccc(O)cc2)cc1 | Dose-dependent effect | Dose-dependent effect | Dose-dependent effect | Dose-dependent effect | <=8 | <=8 | <=8 | <=8 | Toxic |  |  |  |  |
